For 97 compounds, cytotoxicity results are on record in ChEMBL document CHEMBL4513216, “Probing the Open Global Health Chemical Diversity Library for Multistage-Active Starting Points for Next-Generation Antimalarials” (ACS Infect Dis, 2020).

This series is described as follows: Toxicity liver stage against HepG2, at 10uM. The following applies: human, HepG2-A16-CD81EGFP cells; read-out: INHIBITION
Also noted: test concentration 10 uM, cell line HepG2-A16-CD81EGFP. Type of series: cell-based. The method in brief:
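Uninfected HepG2-A16-CD81EGFP cells, 3 × 10^3 per well, 1536-well, plated on prespotted compound at 10 μM final, parasite-free screening media added to match infected plates; puromycin 10 μM positive, DMSO 0.5% negative; run in parallel with 48 h PbLuc assay at 37 °C, 5% CO2; viability by CellTiter-Glo luminescence, normalized to controls.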
Regarding `N#CC(NC(=O)c1cccc2c1OCCO2)c1ccc(F)cc1F` (configuration not stated), the cytotoxicity at 10 µM was -2.61%.

`CNCc1ccc([C@@H]2CN(C(C)=O)C[C@H]2C(N)=O)cc1`: the cytotoxicity at 10 µM was determined as 5.32%.

`Cc1ccc(F)c2c1N(C(=O)c1cn(CC(=O)N(C)C)nn1)CCC2`: the cytotoxicity at 10 µM is -9.17%.

Turning to `CNC(=O)C(C)(C)N1CCC[C@H]1C(=O)NCCN1CCOCC1`, the cytotoxicity at 10 µM is 3.29%.

With `CN1C(=O)c2ccc(C(=O)N(Cc3cnn(C)c3)C3CC3)cc2C1=O`, the cytotoxicity at 10 µM was 5.68%.

Regarding `O=C(NCC1COCc2c(-c3ccncc3)nnn2C1)[C@H]1CCCO1` (some centres not stated), the cytotoxicity at 10 µM stood at 1.9%.

As to `CCOc1ccc(OCC)c(NCc2cc(C)on2)c1`, the cytotoxicity at 10 µM was -40.1%.

As to `O=C(NC1CCN(C2CC2)CC1)NC1CCOc2ccc(Br)cc21` (configuration not stated), the cytotoxicity at 10 µM is -3.43%.

Take `COc1ncccc1-c1nc(-c2ccccn2)nn1C1CCN(C)CC1`: the cytotoxicity at 10 µM was -4.52%.

As to `CC(C)CN1CC(C(=O)NCCNc2ncccn2)CC1=O` (configuration not stated), the cytotoxicity at 10 µM is -23%.

As to `CCOC(=O)C1(Cc2cccc(OC)c2)CCN(Cc2ccon2)CC1`, the cytotoxicity at 10 µM is 2.61%.

Consider `Cc1cccc2c(=O)c(C(=O)N3CCCC4(CN(C)C(=O)O4)C3)c[nH]c12` (configuration not stated), for which the cytotoxicity at 10 µM was 10.5%.

As for `Cc1nn(C)c(C)c1CN(C)CC1(O)CCCN(C)C1` (configuration not stated), the cytotoxicity at 10 µM was determined as 6.5%.

As to `CN(C)CCN(Cc1cccc(F)c1)C(=O)c1ccc2nccn2c1`, the cytotoxicity at 10 µM was -0.0817%.

As to `Cc1ccoc1C(=O)NCCS(=O)(=O)N1CCSCC1`, the cytotoxicity at 10 µM was -2.65%.

For `O=c1cc(CN2CCC(CCc3ccc(O)cc3)CC2)[nH]c(=O)[nH]1`, the cytotoxicity at 10 µM is -0.885%.

With `Cc1cccc(Cn2ccc(NS(C)(=O)=O)n2)c1`, the cytotoxicity at 10 µM was -6.6%.

Turning to `COC(=O)c1ccc(/C=C/c2ncc(C(=O)O)s2)cc1`, the cytotoxicity at 10 µM was -7.11%.

Turning to `CC(C)N1CCCn2c(nc(CNC(=O)c3nccn3C)cc2=O)C1`, the cytotoxicity at 10 µM came to 2.84%.

As to `CCN1CC2(CCCCN2C(=O)C2CCCCC2)CC1=O` (configuration not stated), the cytotoxicity at 10 µM is 18.3%.

In the case of `CN(C)CCNC(=O)c1cnc2c(c1)nc(-c1ccccc1Cl)n2C`, the cytotoxicity at 10 µM was found to be 10.6%.

For `COCC(C)NC(=O)c1cc(Br)c2c(c1)OCCO2` (configuration not stated), the cytotoxicity at 10 µM was 3.54%.

In the case of `N#Cc1nccnc1NCCC1CCN(CC(F)(F)F)CC1`, the cytotoxicity at 10 µM was determined as 1.6%.

With `CC(=O)Nc1nc(CS(=O)(=O)CCCc2ccccc2)cs1`, the cytotoxicity at 10 µM is -1.2%.

With `CC(NC(=O)c1cc(-c2cccc(Cl)c2)no1)C(=O)N(C)C` (configuration not stated), the cytotoxicity at 10 µM is -2.16%.

Consider `Cc1noc(-c2ccnc(Oc3cccc(CN4CCCC4)c3F)c2)n1`, for which the cytotoxicity at 10 µM was -7.07%.

For `Cc1noc2nc(C3CCCN(Cc4ccncc4)C3)cc(C(F)F)c12` (configuration not stated), the cytotoxicity at 10 µM is -16.7%.

In the case of `CC(C)(C)OC(=O)NCC1CCN(C(=O)c2ccccc2O)CC1`, the cytotoxicity at 10 µM came to 8.53%.

Take `CS(=O)(=O)N1CCO[C@@H]2CN(C(=O)c3cccnc3)C[C@@H]2C1`: the cytotoxicity at 10 µM worked out at 7.64%.

On to `Cc1ccc(CN2CCC3(C2)C(=O)N(CC2CC2)c2ccccc23)s1` (configuration not stated), for which the cytotoxicity at 10 µM is 13.4%.

With `Cc1ccc(=O)n(Cc2csc(N(C)C3CC3)n2)n1`, the cytotoxicity at 10 µM worked out at 4.09%.

Consider `CCN(Cc1nccn1C)C(=O)c1ccc(NCCc2c[nH]cn2)nc1`, for which the cytotoxicity at 10 µM was -2.5%.

With `Cc1nn(-c2ccccc2)nc1C(=O)NCC(c1ccco1)N(C)C` (configuration not stated), the cytotoxicity at 10 µM was found to be 6.51%.

Take `O=C(CCN1C(=O)CCC1=O)Nc1cnn(-c2ccccc2Cl)c1`: the cytotoxicity at 10 µM was -9.56%.

On to `c1coc(CN2CCOC3(COCCN(Cc4ccncc4)C3)C2)c1` (configuration not stated), for which the cytotoxicity at 10 µM came to 4.03%.

For `CSCCC(NC(=O)c1ccc2ccccc2n1)C(=O)NC1CC1` (configuration not stated), the cytotoxicity at 10 µM is -7.03%.

Take `CCc1n[nH]c(C2CN(C(=O)c3ncoc3C(C)C)CCO2)n1` (configuration not stated): the cytotoxicity at 10 µM is -9.8%.

Regarding `NC(=O)CN1CCC(c2cc(C(F)(F)F)n3ccnc3n2)CC1`, the cytotoxicity at 10 µM is -2.28%.

Consider `CCN(CC)S(=O)(=O)NCC(O)c1c(Cl)cccc1Cl` (configuration not stated), for which the cytotoxicity at 10 µM was found to be 8.66%.

Consider `CNC(=O)C1CN(C(=O)Cc2ccc(OC)cc2)Cc2cn(C)nc21` (configuration not stated), for which the cytotoxicity at 10 µM came out at 2.99%.

With `CN(C)C(=O)N1CCC(C(=O)N2CCOC(CC3CCCCC3)C2)CC1` (configuration not stated), the cytotoxicity at 10 µM is 21.3%.

Turning to `CN(Cc1nnc2n1CCC2)C(=O)Cc1ccc2c(c1)OCCO2`, the cytotoxicity at 10 µM is -7.86%.

Take `O=C(c1ccc2c(c1)[nH]c(=O)n2C1CCCC1)N1CCC1`: the cytotoxicity at 10 µM was -46.4%.

Take `COc1ccc(C(=O)N(C)Cc2cc(C)on2)c(F)c1`: the cytotoxicity at 10 µM was -5.2%.

For the compound `Cn1nc(C(=O)NCc2ccccn2)c2c1CCS(=O)(=O)C2`, the cytotoxicity at 10 µM stood at 7.21%.

Turning to `O=C1CC2(CCN(Cc3ccc(Cl)s3)C2)C(=O)N1` (configuration not stated), the cytotoxicity at 10 µM is -3.3%.

With `CCCNc1c(NC(=O)NCCOC)c(=O)oc2ccccc12`, the cytotoxicity at 10 µM is -6.23%.

Take `CCn1cc(NC(=O)NCC(O)COc2ccccc2)cn1` (configuration not stated): the cytotoxicity at 10 µM was -8.6%.

Take `COc1cc(NCC(c2ccccn2)N2CCOCC2)ncn1` (configuration not stated): the cytotoxicity at 10 µM is -49.1%.

For the compound `O=C(NC1(c2cccc(F)c2)CCOCC1)c1cc[nH]n1`, the cytotoxicity at 10 µM is -6.83%.

In the case of `O=C(CNC(=O)C1CC1)NCCOc1cccc(Cl)c1Cl`, the cytotoxicity at 10 µM stood at 5.04%.

For the compound `COc1ccc(Cl)cc1CC(=O)N1CCN(CC(C)(C)O)CC1`, the cytotoxicity at 10 µM was -4.21%.

For the compound `Clc1cccc(-n2cnnn2)c1N1CCCC1`, the cytotoxicity at 10 µM came to 9.35%.

Consider `COCCN1CCC2(CC1)CC(NC(=O)CC1CC1)c1ccccc1O2` (configuration not stated), for which the cytotoxicity at 10 µM was -1.83%.

Regarding `CCN(Cc1cccc(Cl)c1)Cc1nc2c(cnn2C)c(=O)[nH]1`, the cytotoxicity at 10 µM was 1.01%.

As to `CN(C)C1CCN(C(=O)c2cc(-c3ccn(C)n3)n3ccccc23)CC1`, the cytotoxicity at 10 µM was -117%.

For `O=C(c1cc[nH]n1)N1CCc2c(nc(N3CCCCC3)[nH]c2=O)C1`, the cytotoxicity at 10 µM was found to be 15.5%.

Regarding `Clc1cnc(NCc2ccccc2N2CCOCC2)nc1`, the cytotoxicity at 10 µM is -0.234%.

As for `CNC(=O)Cc1ccc(-n2ccnc2-c2ccc(C(=O)O)s2)cc1`, the cytotoxicity at 10 µM was -1.53%.

On to `Nc1nc(CN2CCCCC2Cn2cncn2)nc2ccccc12` (configuration not stated), for which the cytotoxicity at 10 µM was -15.6%.

Take `Cc1ccsc1-c1nccn1CCN1CCCOC1=O`: the cytotoxicity at 10 µM is -4.68%.

Consider `C[C@@H](CO)NC(=O)c1ccc2nc(NS(C)(=O)=O)sc2c1`, for which the cytotoxicity at 10 µM came to 6.84%.

For the compound `CCCN1CCC(Cc2noc(-c3[nH]cnc3C)n2)CC1`, the cytotoxicity at 10 µM was 1.34%.

Regarding `Cc1n[nH]c(CCC(=O)N2CCOC(Cc3ccc(F)cc3)C2)c1C` (configuration not stated), the cytotoxicity at 10 µM is -40.4%.

For `CN1CCC(c2cncc(C(=O)NCc3ccc(F)cc3)n2)CC1`, the cytotoxicity at 10 µM was -8.11%.

As to `CN1CCOC(CNCC(=O)NCCCc2ccccc2)C1` (configuration not stated), the cytotoxicity at 10 µM was -3.23%.

For `Cc1c(C(=O)O)oc2ccc(I)cc12`, the cytotoxicity at 10 µM was -1.87%.

In the case of `Cc1c(C(=O)N2CCN(C)[C@@H]3CS(=O)(=O)C[C@@H]32)[nH]c2ccc(F)cc12`, the cytotoxicity at 10 µM was -9.2%.

For the compound `COc1ccccc1C(O)CNC(=O)NCc1cccnc1OC` (configuration not stated), the cytotoxicity at 10 µM was -4.48%.

As for `COc1cccc(CN(C)Cc2cccc(C#N)c2)c1OC`, the cytotoxicity at 10 µM is -7.82%.

Consider `CC(C)c1noc(CN2CCN(C(=O)c3ccc(F)cc3)CC2)n1`, for which the cytotoxicity at 10 µM was -9.73%.

`CCN(Cc1cnn(C)c1)C[C@H]1CC[C@@H](Cc2ccc(OC)nc2)O1`: the cytotoxicity at 10 µM amounted to 1.94%.

`Cc1cc(C)n(C2CCCN(C(=O)c3ccc(F)cc3F)C2)n1` (configuration not stated): the cytotoxicity at 10 µM was found to be 0.743%.

Take `Cn1ncc2c(N3CCN(CCO)CC3)nc(C3CCCC3)nc21`: the cytotoxicity at 10 µM is -4.07%.

Turning to `CN(C)C(=O)c1ccc(-c2cscn2)cc1`, the cytotoxicity at 10 µM came to 1.53%.

As to `Cc1ccc(C)c(Oc2ccc(CNC(=O)C3CCS(=O)(=O)C3)cn2)c1` (configuration not stated), the cytotoxicity at 10 µM was -3.98%.

Consider `CCNC(=O)NC(=O)CNC(C)(CC)c1nc(C)cs1` (configuration not stated), for which the cytotoxicity at 10 µM turned out to be 6.99%.

For `COCC(=O)NCc1cccc(OCCN(C)C2CCOCC2)c1`, the cytotoxicity at 10 µM worked out at 8.35%.

Consider `COc1ncc(C2(O)CCN(Cc3cccc(F)c3F)CC2)c(OC)n1`, for which the cytotoxicity at 10 µM is -8.33%.

With `CCN(Cc1cccc(NC(=O)COC)c1)C(C)=O`, the cytotoxicity at 10 µM was -125%.

Regarding `CC(O)CN(Cc1cccc(C(=O)N(C)C)c1)c1ccccc1` (configuration not stated), the cytotoxicity at 10 µM was found to be 2.45%.

In the case of `N#Cc1ccc(NCCC(=O)N2CCCc3ccccc32)nc1`, the cytotoxicity at 10 µM is -1.33%.

Regarding `CN(C)C(=O)NCc1ncn2c1CN(S(C)(=O)=O)CCC2`, the cytotoxicity at 10 µM came to 11%.

In the case of `O=C(O)c1nnn(Cc2cccc(C(F)(F)F)c2)c1-c1ccncc1`, the cytotoxicity at 10 µM stood at 1.93%.

For the compound `CN(C)c1ncc2c(n1)C1(CCN(Cc3cccnc3)C1)COC2` (configuration not stated), the cytotoxicity at 10 µM was found to be 9.05%.

In the case of `CN(Cc1cn2c(n1)CN(C(=O)CC1CC1)CC2)Cc1ccco1`, the cytotoxicity at 10 µM is -2.21%.

For `COc1ncnc(N)c1CNCCc1ccc(-n2cccn2)cc1`, the cytotoxicity at 10 µM was -13.3%.

As to `COCCNC(=O)C(C)S(=O)(=O)c1ccc(OC)cc1` (configuration not stated), the cytotoxicity at 10 µM was 4.4%.

Regarding `c1cnc(N2CCC3(CC2)CC(NCC2CC2)c2ccccc23)nc1` (configuration not stated), the cytotoxicity at 10 µM was 22.4%.

Consider `COc1cc(OC)cc(C2CC(=O)Nc3c2nc2n3CCCC2)c1` (configuration not stated), for which the cytotoxicity at 10 µM is -3.99%.

As to `CN(CC1COc2ccccc2O1)C(=O)NCCCn1ccnc1` (configuration not stated), the cytotoxicity at 10 µM was -5.54%.

Turning to `Cn1cnc2c1C(COCc1ccccc1)N(Cc1ccncc1)CC2` (configuration not stated), the cytotoxicity at 10 µM was -1.99%.

Turning to `COCCn1cnc(-c2nc(C(=O)N3CCOCC3)c3ccccn23)c1`, the cytotoxicity at 10 µM was -10.3%.

For the compound `CN(Cc1cc[nH]n1)C(=O)C1CC(=O)N(Cc2ccncc2)C1` (configuration not stated), the cytotoxicity at 10 µM stood at 1.59%.

As for `Cc1cccc(N2CCOC(C(=O)O)C2)c1` (configuration not stated), the cytotoxicity at 10 µM was -8.89%.

On to `CCC(O)Cn1nc(-c2ccc(C(=O)O)cc2)cc1-c1cccc(F)c1` (configuration not stated), for which the cytotoxicity at 10 µM was 8.17%.

With `COCCN(Cc1ccccc1Cl)C(=O)c1c(C)cc(C)[nH]c1=O`, the cytotoxicity at 10 µM is -5.6%.
